# Compound activity as filed in PubChem.
# Sampled rows, rich in hits. Any-hit rate of the full collection: about 6.1%.
# hDAT+cocaine: changed human dopamine transporter uptake under cocaine IC80 | Q01959 | LLC-PK1 hDAT cells, [14C]-dopamine uptake with cocaine IC80; actives deviate in either direction | B-score at 10 µM | actives 1.3% (n = 110,000) | AID 449768;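 active = Z score or B-score, a plate-position-corrected score, falls beyond the plate's 99.7% confidence bounds, in either direction; inactive = both scores lie inside the 99.7% bounds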;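 also: scored against the spread of the other compound wells on the same plate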
# Target sequence (Q01959 whole entry, looked up): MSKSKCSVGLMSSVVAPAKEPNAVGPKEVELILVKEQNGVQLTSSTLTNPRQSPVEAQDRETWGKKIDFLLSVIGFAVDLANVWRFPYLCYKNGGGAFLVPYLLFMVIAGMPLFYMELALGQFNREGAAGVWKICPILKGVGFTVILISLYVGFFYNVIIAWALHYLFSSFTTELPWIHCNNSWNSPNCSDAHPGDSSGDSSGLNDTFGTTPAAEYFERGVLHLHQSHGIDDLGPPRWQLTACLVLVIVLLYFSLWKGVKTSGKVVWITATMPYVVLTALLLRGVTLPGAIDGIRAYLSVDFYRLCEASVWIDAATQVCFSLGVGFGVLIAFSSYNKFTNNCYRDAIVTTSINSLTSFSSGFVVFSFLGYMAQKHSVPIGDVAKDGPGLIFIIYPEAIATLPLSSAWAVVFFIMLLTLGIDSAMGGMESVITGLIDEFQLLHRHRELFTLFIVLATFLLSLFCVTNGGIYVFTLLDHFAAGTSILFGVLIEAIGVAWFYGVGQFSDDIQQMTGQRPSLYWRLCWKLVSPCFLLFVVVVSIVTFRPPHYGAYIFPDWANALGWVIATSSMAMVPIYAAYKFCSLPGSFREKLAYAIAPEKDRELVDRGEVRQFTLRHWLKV
# WT yeast gro inh: growth inhibition of WT yeast, mitochondrial fusion screen. AID 1362. mitochondrial fusion phenotypic screen, WT strain. inhibition, % at 10 µM. actives 2.1% (n = 190,000); in the data active = inhibition above about 58%; tested in S. cerevisiae
# Yeast lifespan up: extends the lifespan of yeast. AID 775. actives 0.68% (n = 130,000). inhibition of the nicotinamide effect, % at 10 µM. S. cerevisiae growth with nicotinamide, OD615; deaD strain in restrictive glucose medium;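 active = inhibition above a set limit, placed 3 SD over the median of all compounds, cut at about 26% in these data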;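 also: 0% = nicotinamide-treated wells and 100% = cells grown without nicotinamide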
#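 System: DeaD-strain S. cerevisiae / Buffer or medium: CSMM-D, restrictive glucose (dextrose) synthetic minimal medium / Probe or stimulus: nicotinamide, 1.5 mM, co-present with compound / Compound: one concentration, 10 µM, DMSO 0.25% / Incubation: 48 h compound exposure at 30 °C, humidified / Technique: optical density (absorbance) at 615 nm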
# RAM network inh: blocks the yeast RAM network | inhibition, % at 50 µM | actives 1.8% (n = 190,000) | S. cerevisiae dse1pr::URA3 reporter, 5-FOA growth OD615, 2 d; analog-sensitive cbk1-as2 kinase mutant strain;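 active = inhibition above a set limit, 3 SD over mean compound inhibition, cut at about 8.4% in these data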;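 also: 0% = DMSO-only wells with no growth and 100% = 10 µM 1-NA-PP1 full growth; inhibition rescues growth on 5-FOA so higher OD means more RAM inhibition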
# Yeast growth inh: chemicals that inhibit yeast BB579 growth in restrictive medium (lifespan-shortening candidates) | inhibition, % at 10 µM | S. cerevisiae BB579 growth, OD615, 48 h | actives 0.51% (n = 140,000);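 active = inhibition above a set limit, 3 SD over the mean compound inhibition, cut at about 44% in these data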
#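 Test system: Saccharomyces cerevisiae DeaD strain BB579, replicative lifespan model yeast | Buffer or medium: Restrictive CSMM-D medium | Doses: One dose, 10 µM compound with 0.25% DMSO | Incubation: 48 h exposure, 30 °C | Detection: Culture absorbance at 615 nm | Control set: Amphotericin B at 10 µg/mL as positive control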
# Measles CPE: protection of cells from measles virus. Measles virus-infected cells, CPE protection, absorbance. protection (pct of control), % at 4 µM. actives 1.5% (n = 140,000); in the data active = protection mostly above about 24%, no sharp cut-off; inactive = mostly below about 26%
# Active calls of the source: *; / = not tested or not shown.
SMILES,hDAT+cocaine,WT yeast gro inh,Yeast lifespan up,RAM network inh,Yeast growth inh,Measles CPE
OCCNc1c2c(nc3ccccc13)CCCC2,0.3,65*,-8,1,-13,25
Fc1ccc(CNCCc2ccccc2)cc1,/,-8,/,2,/,/
CCc1ccc(N2C(=O)NC(=O)C(CCc3ccncc3)(CCc3ccncc3)C2=O)cc1,/,15,9,1,-11,17
Cc1ccccc1Cc1c(C)nc2nc(SCC(=O)N3CCC4(CC3)OCCO4)nn2c1C,-0.37,2,-18,1,-18,23
Cc1ccc(N2C(=O)NC(=O)/C(=C/c3ccc(-c4ccc(C(=O)O)c(Cl)c4)o3)C2=O)cc1,/,-3,/,11*,/,/
CNC(C(=O)c1ccccc1)C(OC(C)C)c1ccc(Cl)cc1 (stereo not given),-0.39,10,-3,3,-39,8
CCOP(=S)(NN(Cc1ccccc1)C(=O)c1ccccc1)OCC,/,-16,4,0,-3,25
CN1/C(=C\C=C\C2=[N+](C)c3ccc4ccccc4c3C2(C)C)C(C)(C)c2ccccc21,-0.045,16,-23,-1,87*,2
CCC(=NCc1ccco1)c1c(O)n(C2CCCCC2)c(=O)[nH]c1=O,-0.86,18,40,-2,-34,18
CCC(=O)Nc1ccc(N2CCN(CC)CC2)c(Cl)c1,/,70*,-12,2,9,9
NC(=O)OCCCc1ccccc1,-0.61,/,/,/,/,/
COc1ccc(C2SCC(=O)Nc3c2c(=O)[nH]n3C2CCCCCC2)cc1OC (stereo not given),-0.014,8,29*,-1,-18,7
CN(C)C(=O)Oc1ccc(OC(=O)c2ccccc2)cc1,0.067,3,-24,4,-33,11
CCCCCCCCCOc1ccc2[nH]cc(CCN)c2c1,2,97*,/,/,/,/
O=C1c2cccc3cccc(c23)C(=O)N1/N=C/c1c(O)n(-c2ccccc2)c(=O)[nH]c1=O,/,6,/,2,/,/
COC(=O)c1cc(C(O)(C(=O)OC)C(F)(F)F)c(/N=C/N(C)C)s1 (stereo not given),-0.51,6,-13,1,-21,6
CCS(=O)(=O)NCc1nnc2n1-c1ccc(Cl)cc1C(c1ccccc1)=NC2,/,-10,-3,1,-9,6
CCOc1cc(C2C(C#N)=C(N)Oc3c2c(=O)oc2ccccc32)ccc1OC(=O)c1cccs1 (stereo not given),/,21,5,8.9*,-24,11
CCc1sc(C(=O)N2CCC3(CC2)OCCO3)cc1Br,0.074,0,-11,0,-4,1
Clc1ccc(CSC(Cn2ccnc2)c2ccc(Cl)cc2Cl)cc1 (stereo not given),0.36,84,-9,-2,98*,41
Cc1ccc(/C=C2\C(=O)NC(=O)N(CCc3ccc(F)cc3)C2=O)o1,/,-7,39*,7,-37,12
CCCCc1nc2ccccc2c(=O)n1-c1ccc(Cl)cc1[N+](=O)[O-],-1,64*,-16,3,-32,19
CCCCn1c(=O)c(C(=O)Nc2nnc(C(C)C)s2)c(O)c2ccccc21,/,69*,/,6,/,/
C[C@H](N)CN1CCc2ccc(Br)cc21,0.058,/,/,/,/,/
C=C(C)[C@H]1CN[C@H](C(=O)O)[C@H]1CC(=O)O,-0.7,/,/,/,/,/
SMILES,hDAT+cocaine,WT yeast gro inh,Yeast lifespan up,RAM network inh,Yeast growth inh,Measles CPE
O=C(NC(=O)N1CCC2(CC1)OCCO2)c1ccc(Cl)cc1,/,-3,/,2,/,/
O=C1CC(c2ccccc2)CC(O)=C1C=NCCN1CCN(C(=O)Cc2ccccc2)CC1 (stereo not given),0.86,3,82*,0,-60,7
Cc1ccc(/C=C2/C(=O)NC(=O)N(CC3CCCO3)C2=O)s1 (stereo not given),/,-11,22,2,-41,5
COC(=O)c1c(N)n(Cc2ccc(OC)cc2)c2nc3ccccc3nc12,-1.1,71*,-11,2,-22,5
CS(=O)(=O)NCc1nnc2n1-c1ccc(Cl)cc1C(c1ccccc1)=NC2,/,-2,4,0,-21,28*
CCOC(=O)C1SC2(C(F)F)CC1(O)c1c(c(OC)c3occc3c1OC)O2 (stereo not given),-0.016,64*,-26,0,-54,17
COc1ccc(-c2csc(NC(=O)COC(=O)Cc3ccccc3)n2)cc1OC,/,-3,3,8,-44,22
CCCCN1C(=O)/C(=C/c2ccc(N3CCCCCC3)cc2)C(=O)NC1=S,/,14,0,5,-24,9
CN(C(=O)Oc1cccc2cccnc12)c1ccccc1,0.0038,-2,-3,0,-13,18
Cc1oc(-c2ccccc2)nc1CN1C(=O)CN=C(c2ccccc2)c2ccccc21,/,58*,14,0,-23,7
CNCC(O)c1cc(OCc2ccccc2)c(OCc2ccccc2)cc1F (stereo not given),0.2,/,/,/,/,/
CCCCCCn1c(=O)c(C(=O)Nc2nnc(C)s2)c(O)c2ccccc21,/,36,/,1,/,/
CCC(=NCc1ccc(F)cc1)c1c(O)n(C)c(=O)n(C)c1=O,-0.34,8,-11,-1,-41,6
COc1cccc(Oc2c(C)oc3cc(OC(=O)N(C)C)ccc3c2=O)c1,1.1,-1,-7,0,-8,23
CCOc1ccccc1OCC(=O)Nc1ccc(Cl)cc1C(=O)c1ccccc1,/,39,0,9.6*,-20,6
CCOC(=O)C(=CNc1ccc(C(O)(C(=O)OCC)C(F)(F)F)cc1C)C(=O)OCC (stereo not given),/,1,1,8.7*,-30,8
Cc1nc2c(=O)n(C)c(=O)nc-2n(C)n1,/,10,/,-1,-22,9
C1=C(CCNCc2ccccc2)CCCC1,-0.59,10,6,3,-7,35*
O=C(NCc1ccc(C(=O)N2CCC3(CC2)OCCO3)cc1)c1cccc(Br)c1,-0.43,10,-22,-1,-25,26*
CCn1cc(C(=O)O)c(=O)c2ccc(C)nc21,-0.3,33,64*,-1,-18,15
CCCCc1nc2ccccc2c(=O)n1-c1ccccc1[N+](=O)[O-],-0.18,8,-2,1,-18,9
CCCC/C(C)=C/[C@@H](NP(=O)(c1ccccc1)c1ccccc1)c1ccccc1,0.093,91*,15,3,-44,9
CCOC(=O)c1c(C)n(Cc2ccco2)c2ccc(OC)cc12,0.52,1,-16,3,-51,7
O=C(Nc1ccc(Br)cc1)c1nn(C23CC4CC(CC(C4)C2)C3)cc1Br,3*,9,-9,2,-56,23
Cc1ccc(/C=C2\C(=O)NC(=O)N(CCc3ccc(F)cc3)C2=O)s1,/,11,/,6,/,/
COc1ccccc1Cn1c(SCC#N)nc2cc(C(=O)N3CCC4(CC3)OCCO4)ccc2c1=O,/,-6,/,0,/,/
CCCCCn1c(=O)c(C(=O)Nc2ccccc2S(N)(=O)=O)c(O)c2ccccc21,/,77*,/,2,/,/
